Source: PubChem BioAssay
Calls of active or inactive are those of the source.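 Rule for the calls, unless noted: active = fluorescence slope after compound addition differing from the mean of all tested samples at 99.7% confidence, mostly higher but some lower; inactive = the rest.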

How the values were obtained:
[1] = inhibitors of TNFa-induced NFkB p65 translocation, primary screen, imaging, HUVEC, MLSMR starter and 10KST1 sets (AID 438;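 active = inhibition above 20% together with a positive visual image hit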;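 note: compound added about 3h40 before a 20 min TNFalpha stimulation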;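 for inhibition: signal is the nuclear over cytoplasmic p65 intensity ratio per well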); settings: HUVEC TNFa-induced p65 nuclear translocation; cell count: measured here: nuclei count (cytotoxicity indicator), at 2.08 µM; inhibition: at 2 µM, stronger effect = higher value, 0% TNFa-plus-vehicle, 100% no-TNFa wells
[2] = inhibitors of mutant huntingtin aggregation, primary screen, imaging, exon1htt(103Q)mCFP cells, high-content imaging (AID 483;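 active = visual image review flags a hit and inhibition of aggregation exceeds 20%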;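 note: compound exposure lasted 3 days before fixation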;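 for nuclei count: percent of the per-plate median nuclei count of sample wells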); settings: exon1htt(103Q)mCFP cell line, aggregate imaging, at 2 µM; inhibition of aggregation: stronger effect = higher value; nuclei count: measured here: cell count, toxicity
[3] = inhibitors of E-selectin induction by TNFa, primary screen, imaging, HUVEC, immunofluorescence, MLSMR starter and 10KST1 sets (AID 487;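 active = visually confirmed hit in the image check and inhibition above 20%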;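 for inhibition: signal is fraction of cell area covered by stained E-selectin grains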;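 for nuclei count: 100% = median nuclei count of all wells on the same plate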); settings: HUVEC TNFalpha-induced E-selectin immunofluorescence imaging, at 2 µM; inhibition: stronger effect = higher value; nuclei count: measured here: cell number, toxicity
[4] = target: Voltage-gated potassium channel subunit beta-2 (Rattus norvegicus) (UniProt P62483); test: KvBeta enzyme negative modulators, primary screen, biochemical, NADPH fluorescence (AID 622;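 active = fluorescence slope higher than the sample average by over 3 SD, cut at about -0.22 in these data, passing the limit was not always enough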;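 note: slope of raw intensity against log time taken from 70 to 1610 s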); settings: recombinant KvBeta, 4-cyanobenzaldehyde reduction, at 10 µM, stronger effect = higher value
Chain of Voltage-gated potassium channel subunit beta-2 (Rattus norvegicus) (P62483 whole entry, looked up): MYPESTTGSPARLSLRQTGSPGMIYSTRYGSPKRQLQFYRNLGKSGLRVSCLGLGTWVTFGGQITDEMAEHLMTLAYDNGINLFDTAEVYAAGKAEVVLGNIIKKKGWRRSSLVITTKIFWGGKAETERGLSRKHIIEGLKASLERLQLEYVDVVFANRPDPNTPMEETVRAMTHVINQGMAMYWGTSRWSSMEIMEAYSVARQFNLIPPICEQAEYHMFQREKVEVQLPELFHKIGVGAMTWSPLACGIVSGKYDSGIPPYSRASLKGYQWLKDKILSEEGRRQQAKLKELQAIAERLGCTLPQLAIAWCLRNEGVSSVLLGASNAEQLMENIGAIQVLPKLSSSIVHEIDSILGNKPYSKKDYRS

[5] = target: Voltage-gated potassium channel subunit beta-2 (Rattus norvegicus) (UniProt P62483); test: KvBeta positive modulators, primary screen, biochemical, NADPH fluorescence (AID 623;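 active = NADPH fluorescence slope more negative than the mean of all samples by about 3 SD, 99.7% confidence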;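 note: fluorescence intensity change per second fitted from 20 to 320 s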); settings: Recombinant KvBeta, NADPH fluorescence decrease slope, 10 min; at 10 µM; stronger effect = lower value
[6] = target: Muscarinic acetylcholine receptor M4 (Homo sapiens) (UniProt P08173); test: compounds altering M4/GIRK thallium flux, either direction, primary screen, M4 allosteric agonist project, cell-based, HEK293 M4/GIRK, BTC-AM (AID 625); settings: at 10 µM, actives lie on both sides;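 note: thallium influx through GIRK channels coupled to M4 in HEK293 cells with BTC-AM dye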
Chain of Muscarinic acetylcholine receptor M4 (Homo sapiens) (P08173 whole entry, looked up): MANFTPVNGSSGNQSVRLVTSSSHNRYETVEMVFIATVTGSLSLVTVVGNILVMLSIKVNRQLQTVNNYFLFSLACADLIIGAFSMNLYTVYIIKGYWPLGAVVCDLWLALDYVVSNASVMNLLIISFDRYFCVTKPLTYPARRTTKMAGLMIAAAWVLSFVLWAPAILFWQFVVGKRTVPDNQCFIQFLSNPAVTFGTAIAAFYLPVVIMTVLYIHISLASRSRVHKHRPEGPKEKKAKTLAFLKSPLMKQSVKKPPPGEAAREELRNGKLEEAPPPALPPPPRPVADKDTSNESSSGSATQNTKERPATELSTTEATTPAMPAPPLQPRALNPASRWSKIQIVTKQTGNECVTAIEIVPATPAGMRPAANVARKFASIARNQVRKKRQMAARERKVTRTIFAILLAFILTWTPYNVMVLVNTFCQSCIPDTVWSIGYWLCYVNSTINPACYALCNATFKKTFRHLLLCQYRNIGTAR
Method in brief: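 assay system = HEK293 cells with M4 receptor and GIRK channels | medium = pH 7.3 thallium assay buffer | doses = 10 µM final, single point | timing = cells overnight at 37 °C, BTC-AM loading 1 h, reads 2 min total | signal = BTC-AM fluorescence, 1 Hz kinetic reads | read-out = post-addition slope, 15–24 s, of baseline-normalized fluorescence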

[7] = inhibitors of Sendai virus-induced IRF3 signaling, primary screen, TLR/RLR signaling modifier project, cell-based, Sendai virus stimulus, luciferase, 10K MLSCN set (AID 602276;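 active = inhibition at or above 50% at 10 µM; inactive = inhibition below 50%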;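 note: firefly luciferase from ISG56 promoter only with Renilla not read in this screen; 0% = Sendai virus plus DMSO and 100% = medium plus DMSO without virus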); settings: HEK293 RL24 IRF3 luciferase reporter, at 10 µM, stronger effect = higher value
[8] = inhibitors of poly I:C-induced TLR3 signaling, primary screen, cell-based, poly I:C stimulus, luciferase, 10K MLSCN set (AID 602277;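 active = inhibition of the reporter signal at or above 50%; inactive = inhibition below 50%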); settings: HEK293-TLR3 RL24 IRF3 luciferase reporter, at 10 µM, stronger effect = higher value

Structure (SMILES) | cell count [1] | inhibition [1] | inhibition of aggregation [2] | nuclei count [2] [%] | inhibition [3] | nuclei count [3] [%] | fluorescence slope [4] | NADPH fluorescence slope [5] | fluorescence slope [6] | inhibition [7] | inhibition [8]
COc1ccc(C2CC(=O)c3c(C)nc(N4CCN(c5ccccc5)CC4)nc3C2)cc1 (stereo not drawn) | 598 | 5.6% (inactive) | -5.3% (inactive) | 109 | 29.4% (inactive) | 108 | -0.574 (inactive) | -4.7e-05 (inactive) | 0.00457 (inactive) | 8.81% (inactive) | -8.5% (inactive)
CCn1c(SCC(=O)Nc2ccc(C(C)=O)cc2)nc2ccccc21 | 227 | 14.4% (inactive) | -7.2% (inactive) | 101 | -2.2% (inactive) | 98.3 | -0.453 (inactive) | -0.000344 (inactive) | 0.00502 (inactive) | -13% (inactive) | -19.9% (inactive)
COc1ccc(CCN2C(=O)C3C4C=CC(C4)C3C2=O)cc1OC (stereo not drawn) | 493 | -3.8% (inactive) | 2.1% (inactive) | 105 | -4.2% (inactive) | 99.7 | -0.451 (inactive) | -4e-05 (inactive) | 0.00653 (inactive) | 10.2% (inactive) | 12.7% (inactive)
COc1ccccc1N1CCN(c2nc3ccccc3nc2C(C#N)C(=O)OC(C)C)CC1 (stereo not drawn) | 518 | 1% (inactive) | -12.2% (inactive) | 119 | -72.9% (inactive) | 191 | -0.523 (inactive) | -0.000323 (inactive) | 0.00467 (inactive) | -13.1% (inactive) | -6.25% (inactive)
O=C(CSC1=NCCS1)NCc1ccco1 | 294 | 0.2% (inactive) | 16.5% (inactive) | 87.2 | -109% (inactive) | 108 | -0.268 (inactive) | 1.6e-06 (inactive) | 0.00551 (inactive) | -13.7% (inactive) | -22.5% (inactive)
CC(=O)Nc1ccc(OC(=O)c2cccnc2)cc1 | 367 | 0.3% (inactive) | -13.8% (inactive) | 103 | -194% (inactive) | 112 | -0.318 (inactive) | -4.9e-05 (inactive) | 0.00601 (inactive) | -10.8% (inactive) | -12.7% (inactive)
Cc1cc(/C=N/n2cnnc2)c(C)n1-c1ccc(Cl)cc1Cl | 485 | 7.6% (inactive) | -10.2% (inactive) | 94.2 | -275% (inactive) | 135 | -0.294 (inactive) | -3e-05 (inactive) | 0.00517 (inactive) | 17.2% (inactive) | 16.7% (inactive)
CC1(C)OC(=O)C(=CNc2ccccc2)C(=O)O1 | 548 | 9.4% (inactive) | -4.1% (inactive) | 108 | 54.3% (inactive) | 102 | -0.617 (inactive) | -1.8e-06 (inactive) | 0.00548 (inactive) | -10% (inactive) | 99% (active)
Cc1cc(=O)oc2cc(OCC(=O)OCc3nnc(-c4ccccc4)o3)ccc12 | 527 | -7.7% (inactive) | 5.8% (inactive) | 123 | -10.9% (inactive) | 121 | -0.399 (inactive) | 2.8e-05 (inactive) | 0.00584 (inactive) | 6.17% (inactive) | 7.89% (inactive)
COc1ccc(OC)c(C(=O)c2nc3c(n2O)CCCCC3)c1 | 332 | -1.1% (inactive) | -40.7% (inactive) | 114 | -55% (inactive) | 103 | -0.567 (inactive) | -6.5e-05 (inactive) | 0.00381 (inactive) | 5.91% (inactive) | 7.03% (inactive)
Cc1cc(Cl)c(S(=O)(=O)N2CCN(c3ccc(F)cc3)CC2)cc1OCC(N)=O | 373 | -9% (inactive) | 0.5% (inactive) | 97.1 | -37.6% (inactive) | 96.1 | -0.587 (inactive) | -9.2e-05 (inactive) | 0.0038 (inactive) | 19.6% (inactive) | 9.49% (inactive)
COc1cccc(S(=O)(=O)Nc2cccnc2)c1 | 625 | -15.2% (inactive) | -31.5% (inactive) | 119 | -20.1% (inactive) | 96.4 | -0.552 (inactive) | 3.5e-05 (inactive) | 0.00542 (inactive) | 5.36% (inactive) | -3.49% (inactive)
COC(=O)COc1ccc(C(=O)OC)cc1 | 384 | 5% (inactive) | 9.9% (inactive) | 100 | -33.2% (inactive) | 102 | -0.456 (inactive) | 1.1e-05 (inactive) | 0.00492 (inactive) | 6.44% (inactive) | 10.8% (inactive)
Cc1cc(C(=O)O)ccc1-n1c(C)ccc1C | 332 | -3.7% (inactive) | 0.1% (inactive) | 106 | -88.3% (inactive) | 118 | -0.554 (inactive) | -3.5e-05 (inactive) | 0.00607 (inactive) | 14.8% (inactive) | 20% (inactive)
CC(OC1=CC(=O)CCC1)C(=O)c1ccccc1 (stereo not drawn) | 370 | 10.4% (inactive) | 36.6% (active) | 64.2 | 24.1% (inactive) | 72.3 | -0.569 (inactive) | 1.9e-05 (inactive) | 0.00642 (inactive) | 14.1% (inactive) | 18.3% (inactive)
COCC(=O)N(Cc1ccccc1)c1ccccn1 | 354 | 4.9% (inactive) | 1.6% (inactive) | 94.8 | -58.3% (inactive) | 153 | -0.599 (inactive) | -4.6e-05 (inactive) | 0.00609 (inactive) | 11.8% (inactive) | 14.7% (inactive)
Cc1nc2c3cnn(-c4ccccc4)c3ncn2n1 | 470 | 1.7% (inactive) | -9.9% (inactive) | 105 | -62.2% (inactive) | 108 | -0.406 (inactive) | 8.7e-05 (inactive) | 0.00848 (inactive) | -1.03% (inactive) | -18.2% (inactive)
Cc1nc(SCC(=O)Nc2ccccc2C(F)(F)F)c2c(=O)n(C)c(=O)n(C)c2n1 | 414 | -4.7% (inactive) | 1.1% (inactive) | 120 | -111% (inactive) | 121 | -0.447 (inactive) | 8.7e-05 (inactive) | 0.0097 (inactive) | 7.4% (inactive) | 13.5% (inactive)
Cc1cc(Nc2ccccc2)n(CCC#N)n1 | 350 | 1.6% (inactive) | -7.9% (inactive) | 96.4 | -89.1% (inactive) | 129 | -0.415 (inactive) | -8.1e-05 (inactive) | 0.00613 (inactive) | 15.7% (inactive) | 14.3% (inactive)
C1=CC2CC1CC2CN1CCN(c2ccccc2)CC1 (stereo not drawn) | 411 | 1.5% (inactive) | -19.6% (inactive) | 114 | -37.7% (inactive) | 100 | -0.479 (inactive) | -2.1e-05 (inactive) | 0.00448 (inactive) | 2.18% (inactive) | 4.2% (inactive)
Nc1nnc(-c2cc3ccccc3oc2=O)s1 | 723 | -6.8% (inactive) | 2.5% (inactive) | 94 | -72.3% (inactive) | 123 | -0.0269 (inactive) | -7.7e-06 (inactive) | 0.0038 (inactive) | -3.81% (inactive) | -27.9% (inactive)
COc1cc2[nH]c(=O)n(CCCCCC(=O)N3CCN(c4ccccn4)CC3)c(=O)c2cc1OC | 195 | 17.8% (inactive) | 6% (inactive) | 100 | 28.9% (inactive) | 92.1 | -0.216 (inactive) | -2.4e-05 (inactive) | 0.00687 (inactive) | 19.6% (inactive) | -1.9% (inactive)
Cc1ccc(NC(=O)COc2nc(C)cs2)cc1 | 400 | 4.5% (inactive) | -3.7% (inactive) | 100 | -48.8% (inactive) | 108 | -0.555 (inactive) | -5e-05 (inactive) | 0.00704 (inactive) | 6.37% (inactive) | 9.54% (inactive)
COCCNc1nc(C(C)(C)C)nc2c1nnn2Cc1ccccc1Cl | 419 | 15.8% (inactive) | 1% (inactive) | 106 | 14.6% (inactive) | 111 | -0.462 (inactive) | -1.9e-06 (inactive) | 0.00616 (inactive) | -0.805% (inactive) | 56% (active)
CC(C)(C)OC(=O)N1CCN(c2ccc(NC(=O)c3cc4ccccc4oc3=O)cc2)CC1 | 409 | 4.4% (inactive) | -4.1% (inactive) | 110 | -52.6% (inactive) | 107 | -0.582 (inactive) | -4.9e-05 (inactive) | 0.0076 (inactive) | 16.2% (inactive) | -11.3% (inactive)
COc1ccccc1C(=O)Nc1ccccc1C(=O)N1CCCC1 | 675 | -6.5% (inactive) | -2.4% (inactive) | 108 | -95.5% (inactive) | 115 | -0.583 (inactive) | -5.2e-05 (inactive) | 0.00691 (inactive) | 15.4% (inactive) | 17% (inactive)
CCC(=NC(C)c1ccccc1)c1c(O)n(C)c(=O)n(C)c1=O (stereo not drawn) | 287 | 9.3% (inactive) | 3.2% (inactive) | 72.1 | -50.4% (inactive) | 133 | -0.518 (inactive) | -0.000132 (inactive) | 0.00372 (inactive) | 8.09% (inactive) | -40% (inactive)
COc1cccc(NC(=O)COc2ccccc2C(N)=O)c1 | 221 | -1.2% (inactive) | 19.1% (inactive) | 83.6 | 14.7% (inactive) | 78 | -0.589 (inactive) | 6.4e-05 (inactive) | 0.00613 (inactive) | -78.1% (inactive) | -182% (inactive)
